Here are results for 37 sequences from the array DNA melting data of Ke et al. (doi:10.1101/2024.01.08.574731).

Series [1] is described as follows: folding enthalpy; higher = less favourable; fluorescence melt of hairpins on a sequencing array, two-state fit. As to conditions: sodium 0.088 M. In outline: (§1)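 With Cy3 and quencher oligos annealed, library hairpins on a sequenced MiSeq flow cell were imaged for Cy3 fluorescence in 50 mM Na-HEPES pH 8.0, 25 mM NaCl, in 2.5 °C steps up to 60 °C. Melting temperature and folding enthalpy were derived from bootstrapped two-state fits of signals normalised to pre-quench Cy3 and to control constructs. Four replicates were combined by inverse variance, with fitted temperatures raised by 9.35 °C to match UV melts.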

The nature of series [2]: melting temperature; fluorescence melt of hairpins on a sequencing array, two-state fit, raised by 9.35 °C to match UV melts. As to conditions: sodium 0.088 M. An outline of the steps:
as §1

Consider GCTGATGGAAACATCAGC (((((((....))))))), for which the folding enthalpy in series [1] is -43.5 kcal/mol. Further, the Tm in series [2] worked out at 67.6 °C.

With GTTAAGGGAAACCTTAAC (((((((....))))))), the folding enthalpy in series [1] is -39.2 kcal/mol. The Tm in series [2] was 50.5 °C.

Turning to GATCATAAGAATGATC ((((((....)))))), the folding enthalpy in series [1] was -27.7 kcal/mol. Besides, the Tm in series [2] was 40.1 °C.

On to GGCAAGGGAAACCCTGCC ((((.((....)).)))), for which the folding enthalpy in series [1] was -38.6 kcal/mol. In series [2], the Tm was determined as 53.2 °C.

GAACCGGGAAACCGGTCC (.(((((....))))).): in series [1], the folding enthalpy was -11.6 kcal/mol. Besides, the Tm in series [2] came to 41.2 °C.

For the sequence GGCTGAGGAAACTCGGTC (.(.(((....))).).), the folding enthalpy in series [1] is -25 kcal/mol. Further, the Tm in series [2] is 40.8 °C.

As for GTAGCTGGAAACAGCTGC (.(((((....))))).), the folding enthalpy in series [1] was -26.3 kcal/mol. In addition, the Tm in series [2] was found to be 55.2 °C.

With GATCCGATGCCGGATC ((((((....)))))), in series [1], the folding enthalpy was -40.1 kcal/mol. The Tm in series [2] stood at 56.1 °C.

For the sequence GCTTTCGAAAGAAAAAGC ((((((....)))..))), the folding enthalpy in series [1] was -26.6 kcal/mol. Further, the Tm in series [2] worked out at 36 °C.

In the case of GGCCAAGCGAAAGCTGCC (((..(((....)))))), the folding enthalpy in series [1] is -21.7 kcal/mol. In series [2], the Tm is 54.3 °C.

In the case of GATCGTGCGAACGATC ((((((....)))))), the folding enthalpy in series [1] is -32.9 kcal/mol. Also, the Tm in series [2] stood at 64.1 °C.

Regarding GGGTCGGGAAACCGGTCC ((..(((....)))..)), the folding enthalpy in series [1] was -28.5 kcal/mol. The Tm in series [2] was 47.2 °C.

Turning to GAGTTTGGAAACGAATTC ((.((.(....).)).)), the folding enthalpy in series [1] is -18.4 kcal/mol. In addition, the Tm in series [2] came out at 33.5 °C.

For GATATAGAAATATATC ((((((....)))))), in series [1], the folding enthalpy is -15 kcal/mol. The Tm in series [2] came out at 31.8 °C.

Consider GCCACGCGAAAGCGGTGC ((..(((....)))..)), for which the folding enthalpy in series [1] was -13.3 kcal/mol. Besides, in series [2], the Tm amounted to 50.1 °C.

As to GACAAAGGAAACTTTGTC (((((((....))))))), the folding enthalpy in series [1] was -43.8 kcal/mol. Also, the Tm in series [2] came out at 53.9 °C.

As for GTAGTGGGAAACTACTAC (((((.(....).))))), the folding enthalpy in series [1] is -31.7 kcal/mol. The Tm in series [2] came to 47.5 °C.

As for GCGGGAGCCCGC ((((....)))), in series [1], the folding enthalpy is -20 kcal/mol. For the same sequence, the Tm in series [2] amounted to 56 °C.

As to GGGAGATCGAAAGATCCC (((..(((....)))))), the folding enthalpy in series [1] is -14.5 kcal/mol. Moreover, the Tm in series [2] was determined as 49.8 °C.

GCCTTGCGAAAGCCAAGC ((.(.((....)).).)): the folding enthalpy in series [1] was -8.85 kcal/mol. Besides, in series [2], the Tm was 39 °C.

On to CGCACGGAAACGTAAGCG ((((((....)))..))), for which the folding enthalpy in series [1] is -34.5 kcal/mol. In addition, the Tm in series [2] was 46.4 °C.

Turning to GATCCGGATCCGGATC ((((((....)))))), the folding enthalpy in series [1] is -51.4 kcal/mol. Also, the Tm in series [2] was found to be 61.3 °C.

In the case of GATCTACGATAGATC ((((((...)))))), the folding enthalpy in series [1] was -19.9 kcal/mol. Further, the Tm in series [2] turned out to be 35.4 °C.

For the sequence GTACTGGGAAACCAGTGC (.(((((....))))).), in series [1], the folding enthalpy is -22.6 kcal/mol. For the same sequence, the Tm in series [2] came out at 50.2 °C.

On to GATCAGGGCGCTGATC ((((((....)))))), for which the folding enthalpy in series [1] is -47.4 kcal/mol. Besides, the Tm in series [2] was determined as 55.4 °C.

Regarding GCCAGTCGAAAGACCGGC (((.(((....))).))), the folding enthalpy in series [1] was -36.4 kcal/mol. In addition, the Tm in series [2] was 55.3 °C.

For CGATCGCGGAAACGCTCG (((..(((....)))))), the folding enthalpy in series [1] was -15.4 kcal/mol. Moreover, the Tm in series [2] worked out at 36.8 °C.

As to GCTCGCGAAAGCGCCAGC ((((((....)))..))), in series [1], the folding enthalpy is -8.57 kcal/mol. Besides, the Tm in series [2] is 42.1 °C.

Turning to GCCGGCGCGAAAGCGGGC (((..(((....)))))), the folding enthalpy in series [1] was -14.4 kcal/mol. The Tm in series [2] was 63 °C.

In the case of GGCCCACCGAAAGGTGCC (((..(((....)))))), the folding enthalpy in series [1] was -9.96 kcal/mol. Besides, in series [2], the Tm was 34.2 °C.

With GATCCGCCTCCGGATC ((((((....)))))), the folding enthalpy in series [1] is -34.5 kcal/mol. Also, the Tm in series [2] is 56.1 °C.

GTCCGCGGAAACGTGGAC ((((.((....)).)))): in series [1], the folding enthalpy is -43.5 kcal/mol. Besides, the Tm in series [2] is 62 °C.

GATCGATTTGTCGATC ((((((....)))))): the folding enthalpy in series [1] was -41.5 kcal/mol. In addition, in series [2], the Tm was found to be 55.5 °C.

On to GATCTTGTTAAGATC ((((((...)))))), for which the folding enthalpy in series [1] was -30.1 kcal/mol. In addition, the Tm in series [2] was 45.8 °C.

Take GCGACTGGTCGC ((((....)))): in series [1], the folding enthalpy is -38.1 kcal/mol. The Tm in series [2] is 60.3 °C.

As to GATCAGAAACTGATC ((((((...)))))), in series [1], the folding enthalpy is -36.4 kcal/mol. Moreover, the Tm in series [2] was 47.5 °C.

With GTGGATGGAAACATTCAC (((.(((....))).))), the folding enthalpy in series [1] is -45.5 kcal/mol. In series [2], the Tm turned out to be 46.6 °C.
